Source: PubChem (several laboratories)
Only some compounds are listed: those with a hit (about 0.75% of all), similar ones and a draw of the others.
p47phox inh: p47phox (human) inhibition; inhibition, % at 24.7 µM; 220,000 compounds, 0.53% hits; P14598; AID 1274; p47phox/p22phox peptide binding, fluorescence polarization, 2 h;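 active means inhibition above about 30%, limit read from the data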;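 further: 0% = p47phox with labelled peptide and 100% = labelled peptide alone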
Rad51 HR inh: blocks human Rad51 in homologous recombination; Q06609; hRad51 DNA strand exchange, fluorescence dequenching; inhibition, % at 10 µM; 200,000 compounds, 0.085% hits;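 active means inhibition above 40% at the single screening dose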;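 further: 0% = DMSO control wells and 100% = blanks with heterologous ssDNA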
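Test system: preformed human Rad51 ssDNA filaments. Compound dosing: single dose, 10 µM final compound. Incubation: filaments 15 min 37 °C, then compound 30 min. Technique: FRET fluorescence dequenching, excitation 485 nm, emission 520 nm. Read-out basis: percent inhibition from fluorescence, normalised to plate control and blank means. Benchmarks: plate controls and plate blanks.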
TbHK1 inh: T. brucei hexokinase 1 inhibition. recombinant TbHK1, G6PDH-coupled NADH A340. inhibition, % at 10 µM. 220,000 compounds, 0.11% hits. AID 1430;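 active means inhibition of 50% or more in the single-dose primary screen; inactive means inhibition below 50%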
MDM2 E3 inh: blocks human Mdm2 ubiquitin ligase activity. Q00987. cell-based MDM2 ubiquitination luciferase reporter, 2 h; 0 = plate control, 100 = twice control, blank-subtracted. signal enhancement, % at 5 µM. 210,000 compounds, 0.11% hits. AID 1230;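 active means signal enhancement of 30% or more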;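 further: luminescence tracks abundance of the self-degrading MDM2-luciferase fusion protein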
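Test system: mammalian cells stably expressing self-ubiquitinating, self-degrading MDM2 E3–luciferase fusion; Amount: 2000 cells in each well; Medium: DMEM; Schedule: 4 h settle plus 2 h compound, 37 °C; Technique: SteadyLite luciferase luminescence after 15 min room-temperature reagent incubation; Benchmarks: plate control and blank wells.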
G6PDH ctr: inhibits Leuconostoc G6PDH, counter-screen for TbHK1 inhibitors. purified G6PDH, NADH absorbance, 1 h. inhibition, % at 10 µM. shares compounds with TbHK1 inh. 210 compounds, 7% hits;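 active means at least 50% inhibition in the glucose-6-phosphate dehydrogenase coupled counterscreen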
TbHK1 rescreen: confirmation of Trypanosoma brucei hexokinase 1 inhibitors; inhibition, % at 10 µM; recombinant TbHK1, G6PDH-coupled NADH A340 absorbance; 210 compounds, 10% hits; shares compounds with TbHK1 inh;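 active means inhibition of at least 50% in both of the two screening runs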;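 further: 0% and 100% set by the maximum and minimum signal control wells on each plate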
* hit, by the source's call.

How did O=c1[nH]c(=O)n(CCC2=CCCCC2)c(O)c1C=NCc1cccnc1 do in these assays?
p47phox inh: -1; Rad51 HR inh: -5; TbHK1 inh: 56*; MDM2 E3 inh: -6; G6PDH ctr: -9; TbHK1 rescreen: -6

What do the screens show for `CC(=O)OC1N=C(c2ccccc2)c2cc(Br)ccc2N(C)C1=O` (configuration not stated)?
p47phox inh: 32*; TbHK1 inh: -6; MDM2 E3 inh: 6

What do the screens show for `C=C1C(=O)O[C@@H]2C[C@@H](C)[C@@H]3C=CC(=O)[C@@]3(C)[C@@H](O)[C@H]12`?
p47phox inh: -8; Rad51 HR inh: 1; TbHK1 inh: -13; MDM2 E3 inh: 53*

Results for C[C@@H]1C[C@H]2OC(=O)C3(CO3)[C@H]2[C@H](O)[C@]2(C)C(=O)C3OC3[C@@H]12 (some centres not stated) ?
p47phox inh: 0; Rad51 HR inh: -6; TbHK1 inh: -10; MDM2 E3 inh: -7

What do the screens show for `CN[C@@H]1C[C@@H](c2ccc(Cl)c(Cl)c2)c2ccccc21`?
p47phox inh: 1; Rad51 HR inh: 0

Results for O=P(O)(O)COc1ccccc1O ?
p47phox inh: 7; Rad51 HR inh: 10; TbHK1 inh: 73*; MDM2 E3 inh: -12; G6PDH ctr: -8; TbHK1 rescreen: -1

How did NP(=O)(Oc1ccccc1Cl)Oc1ccccc1Cl do in these assays?
p47phox inh: -7; Rad51 HR inh: 0; TbHK1 inh: 3; MDM2 E3 inh: -18
